For experiment [1], the system named is Enterococcus faecium. Briefly: Antimicrobial activity against penicillin-resistant Enterococcus faecium D63r by microdilution method. The experiment is classed as functional.
The nature of experiment [2]: Inhibition of PBP1 in penicillin-resistant Enterococcus faecium D63r membranes assessed as inhibition of fluorescent ampicillin binding after 20 mins at 37 degC. A digest of the protocol:
(§1)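 Competition assay on purified membrane preparations (300 μg protein). Membranes preincubated 20 min at 37°C with increasing β-lactam concentrations, then 1 h at 37°C with saturating 25 μM fluorescent ampicillin. Proteins resolved by SDS-PAGE and fluorography. IC50 is the concentration inhibiting 50% of fluorescent ampicillin labelling relative to a drug-free control.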

Experiment [3] in a line: Inhibition of PBP2 in penicillin-resistant Enterococcus faecium D63r membranes assessed as inhibition of fluorescent ampicillin binding after 20 mins at 37 degC. A digest of the protocol:
as §1

The nature of experiment [4]: Inhibition of PBP3 in penicillin-resistant Enterococcus faecium D63r membranes assessed as inhibition of fluorescent ampicillin binding after 20 mins at 37 degC. Summed up: as §1
The nature of experiment [5]: Inhibition of PBP4 in penicillin-resistant Enterococcus faecium D63r membranes assessed as inhibition of fluorescent ampicillin binding after 20 mins at 37 degC. A digest of the protocol: as §1
Experiment [6] can be described thus: Inhibition of PBP5 in penicillin-resistant Enterococcus faecium D63r membranes assessed as inhibition of fluorescent ampicillin binding after 20 mins at 37 degC. Summed up: as §1
Experiment [7] is described as follows: Inhibition of PBP6 in penicillin-resistant Enterococcus faecium D63r membranes assessed as inhibition of fluorescent ampicillin binding after 20 mins at 37 degC. A digest of the protocol:
as §1

Experiment [8] deals with Enterococcus faecium. Briefly: Antimicrobial activity against Enterococcus faecium D63 by microdilution method. Format: functional. A general note: Dilution methods test growth across graded concentrations, often in twofold steps.
Experiment [9] concerns Enterococcus faecium. As to the kind of experiment: Antimicrobial activity against penicillin-resistant Enterococcus faecium D63r assessed as bacterial killing at 4 times MIC by time kill curve method. Format: functional, organism-based.
Experiment [10] relates to Enterococcus faecium. As to the kind of experiment: Antimicrobial activity against Enterococcus faecium D63 assessed as bacterial killing at 4 times MIC by time kill curve method. Format: functional, organism-based. A digest of the protocol: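 Survivors counted at 0, 4 and 24 h of incubation at 37°C by plating serial dilutions (at least 10-fold, to limit carryover).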

Experiment [11] can be described thus: Inhibition of PBP1 in wild type Enterococcus faecium D63 membranes assessed as inhibition of fluorescent ampicillin binding after 20 mins at 37 degC.
Experiment [12] is described as follows: Inhibition of PBP2 in wild type Enterococcus faecium D63 membranes assessed as inhibition of fluorescent ampicillin binding after 20 mins at 37 degC. A digest of the protocol: as §1
Experiment [13] is described as follows: Inhibition of PBP3 in wild type Enterococcus faecium D63 membranes assessed as inhibition of fluorescent ampicillin binding after 20 mins at 37 degC.
Experiment [14] is described as follows: Inhibition of PBP4 in wild type Enterococcus faecium D63 membranes assessed as inhibition of fluorescent ampicillin binding after 20 mins at 37 degC.
The nature of experiment [15]: Inhibition of PBP5 in wild type Enterococcus faecium D63 membranes assessed as inhibition of fluorescent ampicillin binding after 20 mins at 37 degC. Summed up: as §1
Experiment [16] in a line: Inhibition of PBP6 in wild type Enterococcus faecium D63 membranes assessed as inhibition of fluorescent ampicillin binding after 20 mins at 37 degC. A digest of the protocol:
as §1

For experiment [17], the system named is Enterococcus faecium. Briefly: Inhibition of Enterococcus faecium low-affinity PBP5fm assessed as rate constant for enzyme acylation by spectrophotometry. Summed up: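 Soluble PBP 5fm (N-terminal membrane anchor removed), overproduced and purified without molecular sieve step. β-lactam ring opening followed at 319 nm, 30°C, 10 mM phosphate pH 7.0, 10 μM enzyme, across drug concentrations. Pseudo-first-order ka fitted from absorbance traces. k+2/K taken from slope of ka versus concentration.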

Experiment [18] concerns Staphylococcus aureus. As to the kind of experiment: Inhibition of Staphylococcus aureus PBP2a assessed as rate constant for enzyme acylation by spectrophotometry.

We go through five compounds from ChEMBL document CHEMBL1240353 (Antimicrob Agents Chemother, 2010).

As a reminder, the MIC is the lowest concentration that inhibits growth of the organism. Higher therefore signals weaker potency. As usually defined, the IC50 is the point on the concentration scale where inhibition reaches its midpoint.

Converted amounts (≈) assume the structure as drawn. The source made the active and inactive calls. No cut-off for these calls is given here.

With `CO/N=C(\C(=O)N[C@@H]1C(=O)N2C(C(=O)[O-])=C(C[N+]3(C)CCCC3)CS[C@H]12)c1csc(N)n1`, the minimal inhibitory concentration (MIC) in [1] was > 100 µg/mL. Moreover, the IC50 in experiment [2] is 1.7 µg/mL (≈ 3.54 µM); in [3] it was 0.6 µg/mL (≈ 1.25 µM); in [4], 0.5 µg/mL (≈ 1.04 µM); in [5], > 200 µg/mL; in [6], > 200 µg/mL; in experiment [7], > 50 µg/mL.
On to `Nc1nc(/C(=N/O)C(=O)N[C@@H]2C(=O)N3C(C(=O)O)=C(/C=C4\CCN([C@@H]5CCNC5)C4=O)CS[C@H]23)ns1` [CEFTOBIPROLE], for which the MIC in [8] is 2 µg/mL (≈ 3.74 µM); in experiment [1], 8 µg/mL (≈ 15 µM). In addition, the inhibition entry in experiment [9] and in experiment [10] was “Active” throughout. Moreover, the 50% inhibitory concentration (IC50) in experiment [2] amounted to 0.7 µg/mL (≈ 1.31 µM); in [3], 0.2 µg/mL (≈ 0.374 µM); in experiment [4], 0.5 µg/mL (≈ 0.935 µM); in experiment [5] it was 1.8 µg/mL (≈ 3.37 µM); in experiment [6], 1 µg/mL (≈ 1.87 µM); in experiment [11] it was 0.6 µg/mL (≈ 1.12 µM). Moreover, the IC50 in experiment [12] was 0.2 µg/mL (≈ 0.374 µM); in experiment [13], 0.6 µg/mL (≈ 1.12 µM); in [14], 1.5 µg/mL (≈ 2.81 µM); in [15], 0.7 µg/mL (≈ 1.31 µM); in experiment [16] it was > 16 µg/mL. The INH in experiment [17] turned out to be 110 M⁻¹ s⁻¹; in experiment [18] it was 8900 M⁻¹ s⁻¹.
As for `CC1(C)S[C@@H]2[C@H](NC(=O)[C@H](N)c3ccccc3)C(=O)N2[C@H]1C(=O)O` [AMPICILLIN], the MIC in experiment [8] came out at 15 µg/mL (≈ 42.9 µM); in [1] it was 125 µg/mL (≈ 358 µM).
In the case of `CC(C)(O/N=C(\C(=O)N[C@@H]1C(=O)N2C(C(=O)[O-])=C(C[n+]3ccccc3)CS[C@H]12)c1csc(N)n1)C(=O)O` [CEFTAZIDIME], in experiment [1], the MIC was > 100 µg/mL. Further, the half-inhibitory concentration (IC50) was 0.9 µg/mL (≈ 1.65 µM) in [2]; 0.5 µg/mL (≈ 0.915 µM) in [3]; 0.04 µg/mL (≈ 0.0732 µM) in [4]; > 200 µg/mL in [5]; > 200 µg/mL in experiment [6]; > 50 µg/mL in [7].
Regarding `CC1(C)S[C@@H]2[C@H](NC(=O)Cc3ccccc3)C(=O)N2[C@H]1C(=O)O` [PENICILLIN G], the minimum inhibitory concentration (MIC) stood at 5 µg/mL (≈ 15 µM) in [8] and 70 µg/mL (≈ 209 µM) in experiment [1]. Moreover, the inhibition entry in experiment [9] and in experiment [10] was “Active” throughout. Moreover, the IC50 is 1.6 µg/mL (≈ 4.78 µM) in experiment [2]; 0.06 µg/mL (≈ 0.179 µM) in experiment [3]; 0.6 µg/mL (≈ 1.79 µM) in experiment [4]; 8 µg/mL (≈ 23.9 µM) in experiment [5]; 55 µg/mL (≈ 164 µM) in [6]; 2 µg/mL (≈ 5.98 µM) in experiment [7]. Besides, the IC50 in experiment [11] was found to be 0.9 µg/mL (≈ 2.69 µM); in experiment [12], 0.1 µg/mL (≈ 0.299 µM); in experiment [13], 1.3 µg/mL (≈ 3.89 µM); in experiment [14] it was 10 µg/mL (≈ 29.9 µM); in [15] it was 75 µg/mL (≈ 224 µM); in [16] it was 1.5 µg/mL (≈ 4.49 µM). The INH in experiment [17] is 15 M⁻¹ s⁻¹.
